Measurements reported in paper PMC5930004 (European journal of medicinal chemistry, 2018).
“Also recorded” adds a separate entry of the source.

How the values were obtained:
[1] = molecular target: T1, recombinant human TDP2 (Homo sapiens, UniProt O95551); experiment: Recombinant TDP2 assay; assay type: biochemical; conditions: inactive, i.e. IC50 >111 μM
T1 sequence (O95551 1-362): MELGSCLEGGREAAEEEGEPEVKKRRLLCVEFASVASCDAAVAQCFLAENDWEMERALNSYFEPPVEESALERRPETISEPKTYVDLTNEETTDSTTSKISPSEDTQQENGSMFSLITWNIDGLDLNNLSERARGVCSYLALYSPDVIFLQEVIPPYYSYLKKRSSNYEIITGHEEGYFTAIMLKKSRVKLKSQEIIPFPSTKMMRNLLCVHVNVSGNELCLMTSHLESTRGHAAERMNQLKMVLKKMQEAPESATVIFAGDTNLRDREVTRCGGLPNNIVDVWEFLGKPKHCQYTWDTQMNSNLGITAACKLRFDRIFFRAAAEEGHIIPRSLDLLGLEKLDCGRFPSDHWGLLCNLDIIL

[2] = molecular target: recombinant TDP1 (Homo sapiens, UniProt Q9NUW8); experiment: Recombinant TDP1 assay; assay type: biochemical; conditions: highest concentration tested 111 μM
Sequence of recombinant TDP1 (Q9NUW8 whole entry, species assumed): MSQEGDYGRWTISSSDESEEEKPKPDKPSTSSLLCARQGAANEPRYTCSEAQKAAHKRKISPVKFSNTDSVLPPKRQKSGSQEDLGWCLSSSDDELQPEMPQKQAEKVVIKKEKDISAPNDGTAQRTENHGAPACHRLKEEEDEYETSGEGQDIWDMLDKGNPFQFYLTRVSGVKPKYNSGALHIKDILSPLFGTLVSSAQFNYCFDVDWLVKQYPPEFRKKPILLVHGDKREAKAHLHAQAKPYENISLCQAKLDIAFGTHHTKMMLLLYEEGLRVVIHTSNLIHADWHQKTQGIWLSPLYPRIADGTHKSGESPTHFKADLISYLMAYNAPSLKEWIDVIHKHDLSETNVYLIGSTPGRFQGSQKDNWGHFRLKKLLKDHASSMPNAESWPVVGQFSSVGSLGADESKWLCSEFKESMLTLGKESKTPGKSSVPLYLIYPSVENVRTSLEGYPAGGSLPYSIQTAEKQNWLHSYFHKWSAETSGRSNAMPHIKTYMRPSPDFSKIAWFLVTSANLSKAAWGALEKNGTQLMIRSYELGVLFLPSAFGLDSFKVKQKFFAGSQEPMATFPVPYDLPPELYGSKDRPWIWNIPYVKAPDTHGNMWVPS
Procedure, shortened: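 Test compound was run as six or eight three-fold dilutions from 111 μM down to 0.46 μM or 0.051 μM against recombinant TDP1. Reactions were stopped with 1 volume of gel loading buffer (99.5% formamide, 5 mM EDTA, xylene cyanol, bromophenol blue) and resolved by 16% denaturing PAGE. Dried gels were phosphorimaged and quantified by densitometry.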

[3] = molecular target: T2, TOP1 (Homo sapiens, UniProt P11387); experiment: TOP1-mediated DNA cleavage assay; assay type: biochemical; conditions: up to 100 μM
T2 sequence (P11387 1-765): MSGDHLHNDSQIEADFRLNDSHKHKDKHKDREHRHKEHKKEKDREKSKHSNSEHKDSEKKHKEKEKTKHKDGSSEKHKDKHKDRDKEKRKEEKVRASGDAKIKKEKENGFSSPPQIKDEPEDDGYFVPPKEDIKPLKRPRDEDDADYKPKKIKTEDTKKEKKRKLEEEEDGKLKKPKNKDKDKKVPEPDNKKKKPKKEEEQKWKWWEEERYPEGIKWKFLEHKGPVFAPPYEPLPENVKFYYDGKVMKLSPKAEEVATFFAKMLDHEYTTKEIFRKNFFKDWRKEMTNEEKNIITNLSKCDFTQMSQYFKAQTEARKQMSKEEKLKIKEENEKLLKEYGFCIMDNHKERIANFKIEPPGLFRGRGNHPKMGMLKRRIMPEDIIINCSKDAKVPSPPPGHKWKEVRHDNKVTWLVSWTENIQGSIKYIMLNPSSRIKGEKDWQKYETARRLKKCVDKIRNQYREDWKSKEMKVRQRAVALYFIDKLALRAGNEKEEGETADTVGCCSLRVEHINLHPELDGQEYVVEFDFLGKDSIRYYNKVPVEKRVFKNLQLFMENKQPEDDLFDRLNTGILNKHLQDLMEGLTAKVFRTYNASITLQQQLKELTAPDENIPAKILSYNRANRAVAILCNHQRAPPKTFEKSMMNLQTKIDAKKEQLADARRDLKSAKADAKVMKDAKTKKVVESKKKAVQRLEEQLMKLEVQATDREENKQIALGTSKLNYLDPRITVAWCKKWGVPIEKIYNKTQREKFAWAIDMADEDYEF

[4] = system: TOP2; experiment: TOP2-mediated relaxation assay; assay type: biochemical; conditions: 25 μM concentration
[5] = molecular target: TOP2-DNA covalent cleavage complexes (TOP2cc) in CCRF-CEM cells (Homo sapiens, UniProt P11388); experiment: In vivo complex of enzyme; assay type: cell-based; conditions: 2 h treatment, up to 50 μM
Sequence of TOP2-DNA covalent cleavage complexes (TOP2cc) in CCRF-CEM cells (P11388 whole entry, one chain of several): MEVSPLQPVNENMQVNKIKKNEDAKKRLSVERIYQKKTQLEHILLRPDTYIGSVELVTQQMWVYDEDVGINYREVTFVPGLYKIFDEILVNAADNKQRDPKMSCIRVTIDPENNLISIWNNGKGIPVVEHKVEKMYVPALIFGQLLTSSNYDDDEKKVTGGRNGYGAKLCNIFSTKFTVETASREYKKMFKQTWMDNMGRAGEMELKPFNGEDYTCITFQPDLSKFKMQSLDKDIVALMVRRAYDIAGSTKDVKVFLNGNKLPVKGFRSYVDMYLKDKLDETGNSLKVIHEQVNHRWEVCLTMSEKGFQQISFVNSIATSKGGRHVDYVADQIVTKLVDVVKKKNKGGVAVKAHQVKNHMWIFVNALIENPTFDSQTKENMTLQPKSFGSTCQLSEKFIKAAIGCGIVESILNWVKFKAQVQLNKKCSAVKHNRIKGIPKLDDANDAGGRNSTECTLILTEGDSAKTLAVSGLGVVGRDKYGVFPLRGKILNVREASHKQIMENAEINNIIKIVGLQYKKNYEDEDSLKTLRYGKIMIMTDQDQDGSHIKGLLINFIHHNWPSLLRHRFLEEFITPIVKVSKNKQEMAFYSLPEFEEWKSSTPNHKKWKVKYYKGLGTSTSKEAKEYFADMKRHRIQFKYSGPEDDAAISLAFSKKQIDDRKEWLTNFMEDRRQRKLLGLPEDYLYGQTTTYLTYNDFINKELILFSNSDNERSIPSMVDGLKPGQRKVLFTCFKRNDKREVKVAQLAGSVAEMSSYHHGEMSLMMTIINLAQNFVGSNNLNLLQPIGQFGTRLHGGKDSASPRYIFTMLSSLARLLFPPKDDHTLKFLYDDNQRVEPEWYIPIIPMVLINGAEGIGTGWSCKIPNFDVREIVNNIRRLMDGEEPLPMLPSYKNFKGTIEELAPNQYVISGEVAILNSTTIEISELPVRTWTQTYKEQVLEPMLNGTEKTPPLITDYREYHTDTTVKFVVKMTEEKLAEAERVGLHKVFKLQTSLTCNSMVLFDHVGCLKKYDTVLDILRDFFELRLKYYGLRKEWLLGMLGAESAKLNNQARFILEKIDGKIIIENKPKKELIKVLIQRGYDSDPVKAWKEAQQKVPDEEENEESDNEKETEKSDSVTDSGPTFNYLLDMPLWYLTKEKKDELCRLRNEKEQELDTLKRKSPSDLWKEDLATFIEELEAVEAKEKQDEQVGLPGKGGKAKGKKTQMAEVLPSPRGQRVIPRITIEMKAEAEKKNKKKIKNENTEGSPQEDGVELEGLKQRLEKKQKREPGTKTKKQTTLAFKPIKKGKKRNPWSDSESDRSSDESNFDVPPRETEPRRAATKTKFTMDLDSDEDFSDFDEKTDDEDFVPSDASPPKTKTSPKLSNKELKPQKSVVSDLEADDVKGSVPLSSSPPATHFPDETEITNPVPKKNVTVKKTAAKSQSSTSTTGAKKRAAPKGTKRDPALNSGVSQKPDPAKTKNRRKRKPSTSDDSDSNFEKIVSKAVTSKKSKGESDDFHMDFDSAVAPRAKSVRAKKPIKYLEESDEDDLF
Procedure, shortened: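 CCRF-CEM cells (60 × 10^5) exposed to test compound for 2 h, then lysed with 1% Sarkosyl. DNA was isolated, and TOP2–DNA covalent complexes were detected by Western slot blot using a mouse anti-human TOP2α antibody.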

[6] = molecular target: T2, TOP1; experiment: TOP1-mediated relaxation assay; assay type: biochemical; conditions: 25 μM concentration

Row | TDP2 inhibitory activity (in words) [1] | TDP1 inhibition (in words) [2] | Structure (SMILES) | TOP2 relaxing activity inhibition (in words) [4] | TOP1 relaxing activity inhibition (in words) [6] | other results
1 | inactive |  | CCOC(=O)c1c2c(n(C)c1C)C(=O)c1ncccc1C2=O [Compound 72, ethyl 1,2-dimethyl-4,9-dioxo-4,9-dihydro-1H-pyrrolo[3,2-g]quinoline-3-carboxylate] |  |  | 
2 | inactive |  | Cc1oc2c(c1C(=O)Oc1ccc(C(=O)c3ccccc3)cc1)C(=O)c1ncccc1C2=O [Compound 46, 4-Benzoylphenyl 2-methyl-4,9-dioxo-4,9-dihydrofuro[2,3-g]quinoline-3-carboxylate] |  |  | 
3 | inactive |  | Cc1oc2c(c1C(=O)Oc1ccc3ccccc3c1)C(=O)c1ncccc1C2=O [Compound 40, 2-Naphthalenyl 2-methyl-4,9-dioxo-4,9-dihydrofuro[2,3-g]quinoline-3-carboxylate] |  |  | 
4 | inactive |  | CCOC(=O)c1n[nH]c2c1C(=O)c1ncccc1C2=O [Compound 75, Ethyl 4,9-dioxo-4,9-dihydro-1H-pyrazolo[3,4-g]quinoline-3-carboxylate] |  |  | 
5 |  | no activity | CCOC(=O)c1noc2c1C(=O)c1cccnc1C2=O [Compound 74, Ethyl 4,9-dioxo-4,9-dihydroisoxazolo[4,5-g]quinoline-3-carboxylate] | do not have inhibitory potency; also recorded: no activity | do not have inhibitory potency; also recorded: no activity | TOP1-mediated DNA cleavage, formation of covalent TOP1-DNA complex (in words) [3]: do not have inhibitory potency; Induction of TOP2cc formation (ICE assay, in words) [5]: unable to induce the formation of TOP2cc
6 | inactive |  | CCOC(=O)c1n[nH]c2c1C(=O)c1cccnc1C2=O [Compound 76, Ethyl 4,9-dioxo-4,9-dihydro-1H-pyrazolo[4,3-g]quinoline-3-carboxylate] |  |  | 
7 | inactive |  | Cc1oc2c(c1C(=O)Oc1ccc3c(c1)OCO3)C(=O)c1ncccc1C2=O [Compound 49, Benzo[d][1,3]dioxol-5-yl 2-methyl-4,9-dioxo-4,9-dihydrofuro[2,3-g]quinoline-3-carboxylate] |  |  | 
8 |  | no activity | CCOC(=O)c1noc2c1C(=O)c1ncccc1C2=O [Compound 73, Ethyl 4,9-dioxo-4,9-dihydroisoxazolo[5,4-g]quinoline-3-carboxylate] | do not have inhibitory potency; also recorded: no activity | do not have inhibitory potency; also recorded: no activity | TOP1-mediated DNA cleavage, formation of covalent TOP1-DNA complex (in words) [3]: do not have inhibitory potency
9 |  | did not inhibit | CCOC(=O)c1c(C)oc2c1C(=O)c1ncccc1C2=O [Compound 1, Ethyl 2-methyl-4,9-dioxo-4,9-dihydrofuro[2,3-g]quinoline-3-carboxylate] | did not inhibit | did not inhibit | 
10 | inactive |  | CCOC(=O)c1c(C)[nH]c2c1C(=O)c1cccnc1C2=O [Compound 70, ethyl 2-methyl-4,9-dioxo-4,9-dihydro-1H-pyrrolo[3,2-g]quinoline-3-carboxylate] |  |  | 
